FGF22 binding: binders of recombinant human FGF22 by thermal shift. actives 1.5% (n = 340,000). SYPRO orange fluorescence; percent of sucrose octasulfate shift, DMSO zero. activity (Tm shift, normalised), % at 9.99 µM. Q9HCT0;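 active = mean Tm shift, scaled 0 neutral to 100 positive control, at about 1.3% or above, every replicate too, limit read from the data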
Jurkat NFkB inh: inhibitors of the PMA/ionomycin-induced NF-kB reporter in Jurkat cells; actives 0.53% (n = 330,000); PMA/ionomycin-induced NF-kB luciferase reporter, luminescence; inhibition, % at 4 µM; in the data active = inhibition above about 50%
NR2E3 ag-1: activates human NR2E3 receptor | Q9Y5X4 | inhibition of corepressor binding, % at 3.98 µM | actives 0.35% (n = 360,000) | CHO-S Gal4-NCOR/VP16-NR2E3 two-hybrid, luciferase;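 active = inhibition above the mean of all tested compounds plus 3 SD, cut at about 70% in these data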;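 note: higher means lower luciferase signal from less NR2E3 corepressor binding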
Target sequence (Q9Y5X4 whole entry, looked up, the tested form may be a part): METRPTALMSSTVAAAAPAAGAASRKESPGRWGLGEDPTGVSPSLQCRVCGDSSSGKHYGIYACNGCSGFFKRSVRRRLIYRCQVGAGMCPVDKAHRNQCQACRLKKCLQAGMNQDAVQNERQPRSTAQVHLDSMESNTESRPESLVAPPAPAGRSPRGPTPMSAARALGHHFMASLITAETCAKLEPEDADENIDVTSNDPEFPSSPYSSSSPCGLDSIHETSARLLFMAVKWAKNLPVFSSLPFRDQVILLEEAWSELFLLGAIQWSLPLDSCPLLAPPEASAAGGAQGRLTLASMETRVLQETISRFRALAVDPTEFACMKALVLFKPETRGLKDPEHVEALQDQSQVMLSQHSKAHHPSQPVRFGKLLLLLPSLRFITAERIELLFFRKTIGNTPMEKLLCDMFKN
697 NFkB inh: lowers PMA/ionomycin-induced NF-kB signal in 697 B cells. AID 435022. inhibition, % at 4 µM. 697 B-cell NF-kB luciferase reporter, 16 h. actives 0.33% (n = 330,000); in the data active = inhibition above about 35%
NR2E3 ag-2: activates human photoreceptor nuclear receptor NR2E3 | Q9Y5X4 | GST-NR2E3/biotin-RetCOR TR-FRET, 1536-well | inhibition of corepressor binding, % at 4.78 µM | actives 0.12% (n = 320,000);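 active = percent inhibition above the cutoff of mean plus 3 SD of all tested compounds, set per screening campaign, cut at about 20% in these data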
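Material: NR2E3–RetCOR corepressor complex / Amount: 1.35 nM GST-NR2E3 / Medium: Tris pH 7.5 / Compound: single nominal compound dose of 4.8 µM / Incubation: 5 h at 4 °C / Technique: TR-FRET, Eu(K)-anti-GST donor, streptavidin-D2 acceptor, ex 340, em 617/671 nm / Read-out basis: percent loss of FRET ratio relative to control wells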
miR-122 sensor: miR-122 inhibition in Huh7 cells; Huh7 miR-122 Renilla luciferase sensor, 48 h; neutral wells = 0, positive control = 100; activation (reporter increase), % at 12.5 µM; actives 0.3% (n = 340,000);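 active = mean replicate activation score at least 90 and every replicate individually at or above 90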;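 note: higher luciferase means less miR-122 activity so hits act as miR-122 inhibitors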
NR2E3 ag confirm: confirmation of human NR2E3 agonists | shares compounds with NR2E3 ag-1 | CHO-S mammalian two-hybrid NR2E3-NCOR, luciferase luminescence | inhibition, % at 3.98 µM | actives 51% (n = 2,300) | AID 624378;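 active = average inhibition above a cutoff equal to the mean inhibition of all tested compounds plus one SD, cut at about 70% in these data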
VP16 counter: GAL4-VP16 reporter inhibition in NR2E3 agonist counterscreen | inhibition, % at 3.98 µM | actives 29% (n = 2,300) | CHO-S GAL4-VP16 luciferase reporter, luminescence | shares compounds with NR2E3 ag-1;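 active = mean inhibition above a cutoff equal to the average over all tested compounds plus one standard deviation, cut at about 70% in these data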;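 note: luciferase from a UAS reporter driven by GAL4-VP16 transactivation; higher means less reporter light so more repression of VP16 activity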
Hits are given with their value; . = inactive; / = not tested or not shown. Rows were chosen to be rich in hits. Some 2.2% of all compounds tested hit in one or more screens of this group.

SMILES	FGF22 binding	Jurkat NFkB inh	NR2E3 ag-1	697 NFkB inh	NR2E3 ag-2	miR-122 sensor	NR2E3 ag confirm	VP16 counter
CCCC(=O)NC(c1ccc(Cl)cc1Cl)c1ccc2cccnc2c1O (centres undefined)	.	.	.	.	.	/	/	/
Cc1cccc(N2CCN(S(=O)(=O)c3ccc4c(c3)NC(=O)C(C)S4)CC2)c1C (centres undefined)	.	.	.	.	.	/	.	.
CN(C)c1ccc(/C=C/c2ccc3c4ccccc4ccc3[n+]2-c2ccccc2)cc1	.	/	100.7	/	/	.	99.0	89.8
CCCn1c(N2CCC(Cc3ccccc3)CC2)nc2c1c(=O)[nH]c(=O)n2C	/	.	.	.	.	.	.	.
Cc1nc(-c2ccccn2)nc(N(C)c2ccccc2)c1Cl	.	.	105	.	.	.	.	.
O=C(c1cc(COc2ccc(F)cc2Cl)on1)N1CCN(C2CCCCC2)C(=O)C1	.	.	.	.	.	/	.	.
O=C1/C(=C\c2ccco2)SC(=S)N1C1CCCCC1	/	.	/	.	.	/	/	/
Cc1cc(OCc2cc(C(=O)N3CCN(C)C(=O)[C@@H]3C)no2)cc(C)c1Cl	.	.	.	.	.	.	.	.
COc1ccc(/C=C(\C#N)C(=O)OCC(=O)Nc2c(C)cccc2C)cc1	.	.	.	.	.	/	/	/
O=C(NC(=C(Cl)Cl)S(=O)(=O)c1ccc(Cl)cc1)c1ccccc1	.	.	.	.	.	.	.	.
c1ccc(-c2nc(N3CCCCCC3)c3ccccc3n2)nc1	/	.	109	.	.	.	100	73
CC=Cc1ccc2n(c1=O)C[C@@H]1[C@@H](CO)[C@H](C(=O)NCC)[C@H]2N1C(C)=O (mixture of isomers)	.	/	/	/	/	.	/	/
CCOC(=O)N1CCC(NC(=O)C2CCCN(Cc3nc(-c4cccc(Cl)c4)oc3C)C2)CC1 (centres undefined)	.	.	84	.	.	.	88	.
Cc1cccc(C(=O)Nc2sc3c(c2C(=O)O)CCC3)c1	/	.	.	.	.	.	/	/
Cc1nnc2sc(SCC(=O)Nc3ccc(Br)cc3)nn2c1=O	.	.	.	.	.	.	/	/
CCSc1nnnn1-c1ccccc1	/	.	.	.	.	/	/	/
CCC(C)c1ccc(C(C)NC(=S)NC2CCCCC2)cc1 (centres undefined)	.	.	85.1	.	.	.	.	.
CCOc1ccccc1-n1c(SCC(=O)Nc2ccccc2C(=O)O)nc2ccccc2c1=O	.	.	.	.	.	.	.	.
Cc1ccc(-c2csc3nc[nH]c(=S)c23)cc1	/	.	.	.	.	/	/	/
COc1ccc(C)cc1NC(=O)CSc1nc2scc(C)c2c(=O)[nH]1	.	.	83.9	.	.	.	.	.
CC(C)(C)c1ccc(-n2ncc3c2CCCC3NC(=O)CN2CCOC2=O)cc1 (centres undefined)	.	.	.	.	.	.	.	.
CCN(CC)c1ccc(C(NC(=O)C(C)C)c2ccc3cccnc3c2O)cc1 (centres undefined)	.	/	.	/	/	.	/	/
Cn1c(=S)c2[nH]c(SCC3CCCO3)nc2n(C)c1=O (centres undefined)	.	/	.	/	/	/	.	.
CC1(Cc2ccc(OC(F)(F)F)cc2)C(=O)Nc2ccc(S(=O)(=O)NC3CCCCC3)cc21 (centres undefined)	.	/	85	/	/	.	.	.
CC(C)(C)c1ccc(-n2ncc3c2CCCC3NC(=O)CCN2CCCCC2=O)cc1 (centres undefined)	.	.	.	.	.	/	.	.
CC(c1ccccc1)c1nnc(N)s1 (centres undefined)	.	.	.	.	.	/	.	.
N#Cc1c(NCc2ccccc2)ccnc1NCc1cccnc1	/	.	.	.	.	.	.	.
COCC(=O)Nc1ccc2c(c1)C(=O)N(C)C[C@@H](OC)[C@H](C)CN(CC1CC1)[C@H](C)CO2	.	/	/	/	/	/	/	/
Cc1cc(C(=O)NNc2ccccc2F)no1	.	.	.	.	.	.	.	.

From PubChem BioAssay
